# Only some compounds are listed: those with a hit (about 2.2% of all), similar ones and a draw of the others.
# Mdm2 ligase inh = MDM2-luciferase reporter signal enhancers, primary screen, MDM2 E3 ligase inhibitor project, cell-based, luminescence, 1536-well. cell-based MDM2 ubiquitination luciferase reporter, 2 h; 0 = plate control, 100 = twice control, blank-subtracted. signal enhancement, % at 5 µM. hit rate 0.11% among 210,000. AID 1230, 2008;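 active means signal enhancement of 30% or more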;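 further: luminescence tracks abundance of the self-degrading MDM2-luciferase fusion protein; higher signal means inhibition of MDM2 E3 ligase activity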
#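 Timing – 2 h compound exposure at 37 °C · Assay system – mammalian cells stably expressing self-ubiquitinating, self-degrading MDM2 E3–luciferase fusion · Amount – 2000 cells seeded into each well · Measure – % luminescence enhancement versus blank-corrected plate control mean · Measured by – SteadyLite luminescence, 15 min reagent step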
# Hsp70 act = Hsp70 transcriptional activators, primary screen, cell-based, HeLa, Hsp70 promoter luciferase, luminescence, 10 µM; hit rate 0.04% among 200,000; HeLa Hsp70 promoter luciferase reporter; scaled: vehicle 0, proteasome-inhibitor control 100%; activation, % at 10 µM; AID 1203, 2008;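 active means activation above the mean across all tested compounds plus 3 SD, cutoff set per campaign, cut at about 5.5% in these data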;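 further: 100% = MG132 at 30 µM as the positive control and 0% = DMSO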
# INS promoter inh = inhibitors of insulin promoter-driven GFP, primary screen, imaging, TRM-6 cells, eGFP reporter, cell count | AID 1273, 2008 | hit rate 0.9% among 130,000 | reporter expression induced with tamoxifen | inhibition, % at 2 µM;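 active means inhibition above the mean plus 3 SD, with well images judged a real hit on visual review, cut at about 60% in these data, passing the limit was not always enough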
# RBBP9 inh = human RBBP9 inhibitors, primary screen, biochemical, fluorescence polarization, FP-Rh probe, HTS; Serine hydrolase RBBP9 (Homo sapiens), O75884; recombinant RBBP9; inhibition, % at 7.94 µM; hit rate 0.2% among 220,000; AID 1515, 2009;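 active means inhibition above the campaign mean of all tested compounds plus 3 SD, cut at about 14% in these data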;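 further: plate controls were DMSO wells with RBBP9 for no effect and wells lacking RBBP9 protein for full effect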
#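 Material: RBBP9 protein. Amount: RBBP9 at 2.5 µM in dispensed solution, before mixing. Schedule: 30 min then 45 min, 25 °C. Medium: Tris buffer pH 8.0, NaCl, Pluronic. Measured by: fluorescence polarization. Measure: percent inhibition from mP, scaled between DMSO and no-protein wells. Replication: one well per compound.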
# Wee1 stabilizer = Wee1 degradation inhibitors, primary screen, cell-based, HeLa, Wee1K328M-luciferase, luminescence; Wee1-like protein kinase (Homo sapiens), P30291; HeLa Luc-Wee1K328M stability; 100% = proteasome inhibitor MG132 effect; reporter increase, % at 5 µM; hit rate 1.2% among 220,000;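 active means activation above the mean of all tested compounds plus 3 SD, set per screening run, cut at about 8.8% in these data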;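 further: cells exposed to compound for 20 h before luminescence read; 0% = DMSO alone and 100% = MG132 at 30 µM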
# Target sequence (P30291 whole entry K328M): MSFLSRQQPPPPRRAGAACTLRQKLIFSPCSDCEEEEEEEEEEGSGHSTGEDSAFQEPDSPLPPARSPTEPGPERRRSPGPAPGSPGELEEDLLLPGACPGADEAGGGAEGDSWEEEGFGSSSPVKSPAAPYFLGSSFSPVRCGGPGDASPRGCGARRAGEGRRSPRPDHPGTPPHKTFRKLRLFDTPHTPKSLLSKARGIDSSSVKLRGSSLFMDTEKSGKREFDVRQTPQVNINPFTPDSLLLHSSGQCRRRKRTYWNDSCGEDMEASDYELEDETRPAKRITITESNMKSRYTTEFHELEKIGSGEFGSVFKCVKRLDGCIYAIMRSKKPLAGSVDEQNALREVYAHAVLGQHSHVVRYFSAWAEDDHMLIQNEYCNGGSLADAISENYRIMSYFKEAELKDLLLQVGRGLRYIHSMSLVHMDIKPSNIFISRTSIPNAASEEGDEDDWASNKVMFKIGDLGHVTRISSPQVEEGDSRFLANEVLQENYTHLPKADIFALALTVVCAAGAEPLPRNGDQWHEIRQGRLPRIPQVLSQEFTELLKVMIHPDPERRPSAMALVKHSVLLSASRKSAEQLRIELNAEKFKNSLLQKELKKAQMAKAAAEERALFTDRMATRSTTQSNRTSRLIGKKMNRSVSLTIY
# Insulin prom up = insulin promoter activators in MIN6 cells, imaging, high-content screening, mouse beta cells; MIN6 insulin promoter-GFP reporter; active compounds read high; z-score at 5 µM; hit rate 0.3% among 190,000;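 active means z-score above 3 at 5 µM with at least 500 cells counted in the well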
# Numbers without * were called inactive; ? = inconclusive; nt = not tested or not shown.
SMILES,Mdm2 ligase inh,Hsp70 act,INS promoter inh,RBBP9 inh,Wee1 stabilizer,Insulin prom up
O=C(CSC1=Nc2ccccc2C2CC=NN12)Nc1ccc2c(c1)OCO2 (stereo not given),1,0,?,-5,-2,0.3
COc1ccc(CCNC(=O)CSc2nncs2)cc1,5,0,29,-6,0,-1.2
NC(=O)CSc1nnc2ccc(-c3ccco3)nn12,-16,0,68*,-10,-1,0.12
CC(=O)Nc1cc2c(cc1C(C)=O)OCCO2,0,0,0,5,9.0*,1.3
COc1ccc(CN(C)c2nc(-c3cccnc3)nc3ccccc23)cc1OC,-9,0,-7,4,-1,0.34
Cc1ccc(N2C(=O)c3ccccc3C2=O)cc1C,nt,0,-17,1,-2,0.18
Cc1cc(F)ccc1S(=O)(=O)N1CCCOC1CNC(=O)C(=O)NCCc1c[nH]c2ccccc12 (stereo not given),3,0,-69,2,0,0.56
O=C(CS(=O)(=O)c1ccccc1)Nc1nc(-c2ccc(F)cc2)cs1,-19,0,75*,-28,-2,-0.21
Cc1ccc(S(=O)(=O)n2nc(OC(=O)c3ccco3)cc2N)cc1,-2,0,nt,0,-1,nt
NS(=O)(=O)c1ccc(CCNCC(=O)N2CCC(Cc3ccccc3)CC2)cc1,-15,nt,nt,-6,-2,0.79
Fc1ccc(C2CC(c3ccco3)=NN2c2ccccc2)cc1 (stereo not given),4,0,nt,-7,2,3.5*
Cc1onc(-c2ccccc2Cl)c1C(=O)Nc1cccc(-c2nc3ncccn3c2C)c1,5,0,82*,-12,-2,-1.8
COc1cc(C(=O)NNC2=CC(=O)CC(C)(C)C2)cc(OC)c1OC,-9,0,nt,-7,-2,0.66
O=C(CS(=O)(=O)Cc1ccccc1)Nc1ccc(S(=O)(=O)N2CCOCC2)cc1,2,0,39,-1,-1,-0.21
COc1ccccc1CNc1ccc(CNc2ncn[nH]2)cc1,-6,0,-89,-10,1,-0.22
O=C(NCc1cccnc1)C(=O)Nc1ccc2c(c1)OCO2,13,1,nt,2,-2,nt
O=C1c2cccc3c(N4CCCCC4)ccc(c23)C(=O)N1c1ccc(O)cc1,-10,0,nt,-9,5,6.1*
COc1cc(NC(=O)c2cc3sccc3n2C)cc(OC)c1,-7,0,9,-6,9.0*,-0.41
Cc1cc(C)n(C(=O)CCC2COc3ccccc3O2)n1 (stereo not given),-4,0,15,-2,-2,3.5*
CC(=O)c1c(C)nc2cc(Cl)ccc2c1N,-4,-1,96*,5,5,0.68
CC(=O)Nc1ccc(S(=O)(=O)N2CCN=C2SCc2cccnc2)cc1,32*,0,8,-2,1,-0.27
Cc1cc(C(F)(F)F)nc(SCc2ccc(C(=O)O)o2)n1,-16,0,73*,-9,-1,0.06
COc1ccc(/C=N/OCC(=O)N=Nc2c(O)[nH]c3ccc(Br)cc23)cc1,-9,0,80*,-14,2,nt
O=C(NC1(C(F)(F)F)NC(=O)N(c2ccccc2F)C1=O)c1ccncc1 (stereo not given),-3,0,-64,-4,-4,0.67
Cc1ccc(CSc2nnc(-c3ccncc3)n2N)cc1,-5,nt,nt,1,4,0.34
SMILES,Mdm2 ligase inh,Hsp70 act,INS promoter inh,RBBP9 inh,Wee1 stabilizer,Insulin prom up
CN(C)S(=O)(=O)c1cccc(NC(=S)NCCCn2ccnc2)c1,-8,0,33,-7,-3,0.75
CCNC(=O)c1oc2c(c1C)C(=O)CC(C)(C)C2,3,0,71,-9,3,nt
CC(C)CC(NC(=O)OC(C)(C)C)c1cn([C@@H](CCCCNC(=O)OC(C)(C)C)C(=O)N2CCN(C(=O)OC(C)(C)C)CC2)nn1 (stereo not given in full),nt,0,nt,-5,10*,-0.35
Cc1cc(C)cc(N(CCC#N)C(=O)CSC2=Nc3ccccc3C3CC=NN23)c1 (stereo not given),2,2,nt,1,9.9*,-0.51
CCCNC(=O)c1noc2c1CCc1cc(OC)ccc1-2,-26,0,nt,-2,10*,-0.12
COc1ccccc1NC(=S)NC(NC(=O)CC(C)C)C(Cl)(Cl)Cl (stereo not given),7,0,nt,-4,2,0.53
CC1=C(C(=O)N2CCOCC2)C(c2cccc3ccccc23)NC(=S)N1 (stereo not given),-9,0,nt,-12,11*,2.2
CCOC(=O)c1sc(=S)n(-c2ccccc2)c1N,13,0,22,-5,-1,nt
COc1ccc(NC(=O)C(c2ccc(OC)cc2)N(C)C(=O)CNC(C)=O)cc1 (stereo not given),-4,0,77*,-2,0,1.5
O=C(N/N=C/c1ccc(O)c(O)c1)c1cccc(S(=O)(=O)N2CCCCC2)c1,3,0,nt,-2,0,-0.24
OC(C#CCN1CCCCCC1)(c1ccccc1)c1cccnc1 (stereo not given),-14,nt,nt,-8,3,-0.69
Cc1cccc(Cn2c(=O)n(Cc3ccco3)c(=O)c3ccccc32)c1,-12,0,-49,-3,10*,0.03
CCOc1ccc(N(CC(=O)Nc2ccc(OC)cc2)S(=O)(=O)c2c(C)[nH]c(=O)[nH]c2=O)cc1,-17,0,7,0,1,-0.04
CCN(CC)CCn1c(=S)[nH]c2ccc(Cl)cc2c1=O,-13,0,nt,-5,2,4*
CC1CCc2c(sc3nn[nH]c(=O)c23)C1 (stereo not given),21,0,20,-4,0,4.2*
O=[N+]([O-])c1ccc2[nH]nc(-c3ccccc3)c2c1,0,0,-12,0,8.9*,-0.91
O=C(NN1C(=O)c2ccccc2NC1c1ccccn1)c1ccc([N+](=O)[O-])cc1 (stereo not given),-11,0,3,-8,3,0.14
CCc1c(C)[nH]c2ccc(C)cc2c1=O,7,0,77*,8,-2,0.1
COc1ccc(N(CC(=O)Nc2nccs2)S(=O)(=O)c2c(C)[nH]c(=O)[nH]c2=O)cc1,-17,0,79*,-1,0,0.62
CCOc1cc(/C=N/n2c(C)nnc2C)ccc1O,-3,nt,nt,-5,0,-0.69

# Screening data from PubChem BioAssay.
